Test results published in ChEMBL document CHEMBL1142414, “Comprehensive mechanistic analysis of hits from high-throughput and docking screens against beta-lactamase” (J Med Chem, 2008).
pIC50, pKi: −log10 of the molar value.

molecular target: not listed separately; assay: Inhibition of beta-lactamase AmpC in presence of 0.1% Triton X-100
Method in brief: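 Cuvette assay with 1 nM AmpC β-lactamase and 200 µM nitrocefin, Triton X-100 at either 0.00002 or 0.1%. Compound and enzyme preincubated 5 min, then substrate added to start the reaction. Nitrocefin hydrolysis read at 482 nm by UV–visible spectrophotometry at room temperature.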

SMILES	pIC50
S=C(S)OC1CC2CC1C1CCCC21 (configuration not stated)	< 3.22
CC(C)C[C@H](N)c1nnc(S(=O)(=O)Cc2ccc(F)cc2)o1	3.22
O=C(Oc1cccnc1)c1cc2ccccc2oc1=O	4.37
COc1cccc2cc(C(=O)n3ccc(C)n3)c(=O)oc12	4.70
N[C@@H](Cc1cc(-c2ccc(Cl)cc2Cl)cc(CP(=O)(O)O)c1O)C(=O)O	3.66
CCOC(=O)C1=C(c2ccccc2)NC(SCC(=O)Nc2ccc(C)cc2)=C(C#N)C1c1ccco1 (configuration not stated)	< 3.22
Cc1occc1C(=O)n1nnc2ccccc21	4.42
O=C(O)c1ccc2c(c1)C(=O)N(C(Cc1ccc(O)cc1)C(=O)O)C2=O (racemic)	3.68
CC(C)[C@H](NC(=O)OC(C)(C)C)c1nnc(S(=O)(=O)Cc2c(F)cccc2Cl)o1 (stereo in doubt; 1)	> 6.00
O=C(O)C1=CC(=C(c2ccc(O)c(C(=O)O)c2)c2ccc(O)c(C(=O)O)c2)C=CC1=O [AURINTRICARBOXYLIC ACID]	< 3.22
O=c1oc2c(O)c(O)cc3c(=O)oc4c(O)c(O)cc1c4c23 [ELLAGIC ACID]	< 3.22

molecular target: T1, Cruzipain (Trypanosoma cruzi, UniProt P25779); assay: Inhibition of cruzain in presence of 0.01% Triton X-100
Method in brief: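 Recombinant cruzain (10 nM) in 0.1 M sodium acetate pH 5.5 with 5 mM DTT and 0.01% Triton X-100, substrate 2.5 µM Z-Phe-Arg-AMC. Cleavage read fluorimetrically in 96-well format, excitation 355 nm, emission 460 nm.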

T1 sequence (P25779 whole entry): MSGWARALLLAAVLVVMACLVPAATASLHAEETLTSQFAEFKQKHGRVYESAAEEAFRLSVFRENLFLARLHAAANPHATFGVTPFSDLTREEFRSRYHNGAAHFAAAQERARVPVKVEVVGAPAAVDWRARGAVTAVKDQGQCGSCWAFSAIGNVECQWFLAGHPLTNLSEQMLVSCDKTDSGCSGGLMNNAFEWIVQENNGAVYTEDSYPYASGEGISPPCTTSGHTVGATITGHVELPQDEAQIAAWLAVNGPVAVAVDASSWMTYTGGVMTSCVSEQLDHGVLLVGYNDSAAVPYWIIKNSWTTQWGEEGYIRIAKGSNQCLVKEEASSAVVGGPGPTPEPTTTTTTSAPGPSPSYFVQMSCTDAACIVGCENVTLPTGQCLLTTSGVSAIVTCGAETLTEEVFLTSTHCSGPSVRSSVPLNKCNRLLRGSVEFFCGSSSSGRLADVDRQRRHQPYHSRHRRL

SMILES	pIC50
S=C(S)OC1CC2CC1C1CCCC21 (configuration not stated)	< 3.22
O=C(Oc1cccnc1)c1cc2ccccc2oc1=O	4.05
COc1cccc2cc(C(=O)n3ccc(C)n3)c(=O)oc12	3.97
N[C@@H](Cc1cc(-c2ccc(Cl)cc2Cl)cc(CP(=O)(O)O)c1O)C(=O)O	3.80
CCOC(=O)C1=C(c2ccccc2)NC(SCC(=O)Nc2ccc(C)cc2)=C(C#N)C1c1ccco1 (configuration not stated)	3.92
Cc1occc1C(=O)n1nnc2ccccc21	> 3.22
O=C(O)c1ccc2c(c1)C(=O)N(C(Cc1ccc(O)cc1)C(=O)O)C2=O (racemic)	< 2.00
CC(C)[C@H](NC(=O)OC(C)(C)C)c1nnc(S(=O)(=O)Cc2c(F)cccc2Cl)o1 (stereo in doubt; 1)	> 6.00
O=C(O)C1=CC(=C(c2ccc(O)c(C(=O)O)c2)c2ccc(O)c(C(=O)O)c2)C=CC1=O [AURINTRICARBOXYLIC ACID]	4.55
O=c1oc2c(O)c(O)cc3c(=O)oc4c(O)c(O)cc1c4c23 [ELLAGIC ACID]	3.66

molecular target: not listed separately; assay: Inhibition of malate dehydrogenase
Method in brief: (§1)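 Malate dehydrogenase (2 nM) incubated 5 min with inhibitor, then reaction started with 200 µM oxaloacetic acid plus 200 µM NADH. In the no-preincubation variant, inhibitor, oxaloacetate and NADH were mixed first and enzyme was added last. NADH consumption followed at 340 nm.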

SMILES	pIC50
S=C(S)OC1CC2CC1C1CCCC21 (configuration not stated)	< 3.22
CC(C)C[C@H](N)c1nnc(S(=O)(=O)Cc2ccc(F)cc2)o1	< 3.22
COc1cccc2cc(C(=O)n3ccc(C)n3)c(=O)oc12	< 3.22
N[C@@H](Cc1cc(-c2ccc(Cl)cc2Cl)cc(CP(=O)(O)O)c1O)C(=O)O	< 3.22
CCOC(=O)C1=C(c2ccccc2)NC(SCC(=O)Nc2ccc(C)cc2)=C(C#N)C1c1ccco1 (configuration not stated)	5.30
Cc1occc1C(=O)n1nnc2ccccc21	4.19
CC(C)[C@H](NC(=O)OC(C)(C)C)c1nnc(S(=O)(=O)Cc2c(F)cccc2Cl)o1 (stereo in doubt; 1)	< 3.22
O=C(O)C1=CC(=C(c2ccc(O)c(C(=O)O)c2)c2ccc(O)c(C(=O)O)c2)C=CC1=O [AURINTRICARBOXYLIC ACID]	5.30
O=c1oc2c(O)c(O)cc3c(=O)oc4c(O)c(O)cc1c4c23 [ELLAGIC ACID]	4.26

tested on: not listed separately; assay: Inhibition of chymotrypsin in presence of 0.1% Triton X-100
Method in brief: (§2)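 Chymotrypsin (28 nM) preincubated 5 min with inhibitor, then reaction started with 200 µM N-succinyl-Ala-Ala-Pro-Phe p-nitroanilide. In the no-preincubation variant, inhibitor and substrate were mixed first and enzyme was added to start. Progress read at 410 nm.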

SMILES	pIC50
S=C(S)OC1CC2CC1C1CCCC21 (configuration not stated)	< 3.22
CC(C)C[C@H](N)c1nnc(S(=O)(=O)Cc2ccc(F)cc2)o1	3.77
O=C(Oc1cccnc1)c1cc2ccccc2oc1=O	4.43
COc1cccc2cc(C(=O)n3ccc(C)n3)c(=O)oc12	4.15
N[C@@H](Cc1cc(-c2ccc(Cl)cc2Cl)cc(CP(=O)(O)O)c1O)C(=O)O	3.40
CCOC(=O)C1=C(c2ccccc2)NC(SCC(=O)Nc2ccc(C)cc2)=C(C#N)C1c1ccco1 (configuration not stated)	< 3.22
Cc1occc1C(=O)n1nnc2ccccc21	> 6.00
CC(C)[C@H](NC(=O)OC(C)(C)C)c1nnc(S(=O)(=O)Cc2c(F)cccc2Cl)o1 (stereo in doubt; 1)	> 6.00
O=C(O)C1=CC(=C(c2ccc(O)c(C(=O)O)c2)c2ccc(O)c(C(=O)O)c2)C=CC1=O [AURINTRICARBOXYLIC ACID]	< 3.22
O=c1oc2c(O)c(O)cc3c(=O)oc4c(O)c(O)cc1c4c23 [ELLAGIC ACID]	> 3.22

tested on: not listed separately; assay: Inhibition of chymotrypsin; method in brief: as §2

SMILES	pIC50
S=C(S)OC1CC2CC1C1CCCC21 (configuration not stated)	3.57
CC(C)C[C@H](N)c1nnc(S(=O)(=O)Cc2ccc(F)cc2)o1	3.57
O=C(Oc1cccnc1)c1cc2ccccc2oc1=O	4.43
COc1cccc2cc(C(=O)n3ccc(C)n3)c(=O)oc12	4.15
N[C@@H](Cc1cc(-c2ccc(Cl)cc2Cl)cc(CP(=O)(O)O)c1O)C(=O)O	3.57
CCOC(=O)C1=C(c2ccccc2)NC(SCC(=O)Nc2ccc(C)cc2)=C(C#N)C1c1ccco1 (configuration not stated)	> 6.00
Cc1occc1C(=O)n1nnc2ccccc21	> 6.00
O=C(O)c1ccc2c(c1)C(=O)N(C(Cc1ccc(O)cc1)C(=O)O)C2=O (racemic)	< 2.00
CC(C)[C@H](NC(=O)OC(C)(C)C)c1nnc(S(=O)(=O)Cc2c(F)cccc2Cl)o1 (stereo in doubt; 1)	> 6.00
O=C(O)C1=CC(=C(c2ccc(O)c(C(=O)O)c2)c2ccc(O)c(C(=O)O)c2)C=CC1=O [AURINTRICARBOXYLIC ACID]	3.74
O=c1oc2c(O)c(O)cc3c(=O)oc4c(O)c(O)cc1c4c23 [ELLAGIC ACID]	3.33

molecular target: not listed separately; assay: Inhibition of malate dehydrogenase in presence of 0.1% Triton X-100; method in brief: as §1

SMILES	pIC50
CCOC(=O)C1=C(c2ccccc2)NC(SCC(=O)Nc2ccc(C)cc2)=C(C#N)C1c1ccco1 (configuration not stated)	3.97
Cc1occc1C(=O)n1nnc2ccccc21	< 3.22
CC(C)[C@H](NC(=O)OC(C)(C)C)c1nnc(S(=O)(=O)Cc2c(F)cccc2Cl)o1 (stereo in doubt; 1)	< 3.22
O=C(O)C1=CC(=C(c2ccc(O)c(C(=O)O)c2)c2ccc(O)c(C(=O)O)c2)C=CC1=O [AURINTRICARBOXYLIC ACID]	4.52
O=c1oc2c(O)c(O)cc3c(=O)oc4c(O)c(O)cc1c4c23 [ELLAGIC ACID]	3.97

molecular target: T1, Cruzipain; assay: Inhibition of cruzain

SMILES	pIC50
S=C(S)OC1CC2CC1C1CCCC21 (configuration not stated)	4.82
O=C(Oc1cccnc1)c1cc2ccccc2oc1=O	4.15
COc1cccc2cc(C(=O)n3ccc(C)n3)c(=O)oc12	3.92
N[C@@H](Cc1cc(-c2ccc(Cl)cc2Cl)cc(CP(=O)(O)O)c1O)C(=O)O	4.11
CCOC(=O)C1=C(c2ccccc2)NC(SCC(=O)Nc2ccc(C)cc2)=C(C#N)C1c1ccco1 (configuration not stated)	> 6.00
Cc1occc1C(=O)n1nnc2ccccc21	3.97
O=C(O)c1ccc2c(c1)C(=O)N(C(Cc1ccc(O)cc1)C(=O)O)C2=O (racemic)	< 2.00
CC(C)[C@H](NC(=O)OC(C)(C)C)c1nnc(S(=O)(=O)Cc2c(F)cccc2Cl)o1 (stereo in doubt; 1)	> 6.00
O=C(O)C1=CC(=C(c2ccc(O)c(C(=O)O)c2)c2ccc(O)c(C(=O)O)c2)C=CC1=O [AURINTRICARBOXYLIC ACID]	4.28
O=c1oc2c(O)c(O)cc3c(=O)oc4c(O)c(O)cc1c4c23 [ELLAGIC ACID]	4.19

molecular target: not listed separately; assay: Inhibition of beta-lactamase AmpC
Method in brief: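 Cuvette assay with 1 nM AmpC β-lactamase and 200 µM nitrocefin, Triton X-100 at either 0.00002 or 0.1%. Compound and enzyme preincubated 5 min, then substrate added to start the reaction.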

SMILES	pIC50	pKi
S=C(S)OC1CC2CC1C1CCCC21 (configuration not stated)	3.57	
CC(C)C[C@H](N)c1nnc(S(=O)(=O)Cc2ccc(F)cc2)o1	3.22	
O=C(Oc1cccnc1)c1cc2ccccc2oc1=O	4.26	
COc1cccc2cc(C(=O)n3ccc(C)n3)c(=O)oc12	4.60	
N[C@@H](Cc1cc(-c2ccc(Cl)cc2Cl)cc(CP(=O)(O)O)c1O)C(=O)O	3.80	
CCOC(=O)C1=C(c2ccccc2)NC(SCC(=O)Nc2ccc(C)cc2)=C(C#N)C1c1ccco1 (configuration not stated)	4.66	
Cc1occc1C(=O)n1nnc2ccccc21	4.70	
O=C(O)c1ccc2c(c1)C(=O)N(C(Cc1ccc(O)cc1)C(=O)O)C2=O (racemic)		3.85
CC(C)[C@H](NC(=O)OC(C)(C)C)c1nnc(S(=O)(=O)Cc2c(F)cccc2Cl)o1 (stereo in doubt; 1)	> 6.00	
O=C(O)C1=CC(=C(c2ccc(O)c(C(=O)O)c2)c2ccc(O)c(C(=O)O)c2)C=CC1=O [AURINTRICARBOXYLIC ACID]	3.92	
O=c1oc2c(O)c(O)cc3c(=O)oc4c(O)c(O)cc1c4c23 [ELLAGIC ACID]	3.84	
